Measured values from article PMC9053626 (RSC Advances, 2020).

Experiments:
[1] = release medium vs anhydrous ethanol; cited from earlier work
4T1 cells = experiment: MTT cytotoxicity assay; format: cell-based, murine; details: Mus musculus
Method in brief: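 4T1 cells grown in 1640 medium with 5% FBS and 1% penicillin/streptomycin at 37 °C, 5% CO2. Seeded at 2000 cells/well for 24 h, then exposed to a range of test concentrations for 48 h or 72 h. Washed twice with cold PBS, given fresh medium plus MTT for 4 h, formazan dissolved in DMSO, A570 read. Inhibition rate calculated relative to untreated control absorbance.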

[2] = system: 4T1 cell tumor-bearing xenograft model; experiment: In vivo antitumor study and histological evaluation; parameters: species or system female BABL/c mice
Method in brief: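 Orthotopic 4T1 model: 0.1 mL of 4T1 cells (1 × 107 mL−1) injected into the fourth pair of breast pads. At 50–100 mm3 tumours, mice randomised into three groups (n = 6). Killed day 14; heart, liver, lung, spleen, kidney and tumour fixed in 10% formaldehyde for H&E.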

C[C@H]1[C@@H](O)O[C@@H]2O[C@@]3(C)CC[C@H]4[C@H](C)CC[C@@H]1[C@@]24OO3 [DHA-Sol, Dihydroartemisinin]
stability of DHA in the release medium [1]: degraded quickly in the release medium
IC50 (4T1 cells; 4T1, 48 h): 2.31 ± 0.1 µM
IC50 (4T1 cells; 4T1, 72 h): 0.62 ± 0.02 µM
tumor volume ([2]; after 14 days, i.v. 0.07 mmol DHA kg^−1 on days 1, 3, 5, 7, 9, saline group 3309.68 ± 441.61): 867.27 ± 117.43 mm^3
body weight change versus saline group ([2]; end of the experiment, p > 0.1): a significant change in the body weight of rats was not observed
survival of mice during the experiment ([2]; n = 6 per group, 0.07 mmol DHA kg^−1 i.v. five times): two mice treated with the DHA-Sol group died during the experiment
